# Columns and labels:
# Staphylococcus aureus [1] = assay: Potentiation of sulfamethoxazole-mediated antibacterial activity against methicillin-susceptible Staphylococcus aureus ATCC 29213 assessed as sulfamethoxazole MIC after 20 hrs by CLSI microdilution assay (reference value: 100 microg/ml); format: functional; settings: ATCC 29213, 20 h
# Staphylococcus aureus [2] = assay: Antibacterial activity against methicillin-resistant Staphylococcus aureus USA300 at 5 ug after 18 to 20 hrs by CLSI disk diffusion assay; format: functional; settings: read-out: DIZ
# How it was run: (§1)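 Disk diffusion on 4 mm Mueller-Hinton agar swabbed with about 10^8 CFU/mL suspension in PBS; 6 mm paper disk loaded with 5 µg compound in DMSO; 37 °C ambient air for 18–20 h; diameter of the complete inhibition zone measured in mm with callipers from the plate back; at least three independent experiments, mean with standard error; 6 mm means no inhibition.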
# Staphylococcus aureus [3] = assay: Bactericidal activity against methicillin-resistant Staphylococcus aureus USA300 preincubated for 20 hrs followed by agar plating and measured after 18 to 20 hrs; format: functional
# How it was run: (§2)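 MBC taken from broth microdilution (final about 10^5 CFU/mL, Mueller-Hinton broth, 37 °C for 20 h). Clear wells (basal optical density) were spread on TSA plates and incubated at 37 °C for 18–20 h. The lowest concentration giving no colonies is reported. At least triplicate.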
# Staphylococcus aureus [4] = assay: Bactericidal activity against hospital-associated methicillin-resistant Staphylococcus aureus COL preincubated for 20 hrs followed by agar plating and measured after 18 to 20 hrs; format: functional; how it was run: as §2
# Staphylococcus aureus [5] = assay: Synergistic antibacterial activity against methicillin-resistant Staphylococcus aureus USA300 assessed as fractional inhibitory concentration index in presence of sulfamethoxazole after 18 hrs by broth microdilution-based checkerboard titration assay; format: functional
# A549 = assay: Cytotoxicity against human A549 cells after 24 to 48 hrs by fluorescence-based assay; format: cell-based
# How it was run: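 A549 cells, ~10^4 per well in DMEM, given 2-fold serial dilutions of compound (DMSO stock diluted in DMEM). Incubated at 37 °C, 5% CO2. PrestoBlue added for 1 h, then fluorescence read at excitation 535 nm and emission 610 nm as a measure of viable cells.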
# Staphylococcus aureus [6] = assay: Bactericidal activity against methicillin-susceptible Staphylococcus aureus ATCC 29213 preincubated for 20 hrs followed by agar plating and measured after 18 to 20 hrs; format: functional
# How it was run: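 Broth microdilution per CLSI guideline. Compounds diluted 2-fold in MHB from 100 mM DMSO stocks. Inoculum ~10^5 CFU/mL final, from overnight TSB culture diluted in PBS. Plates incubated at 37 °C. Wells without growth by optical density spread on TSA and incubated at 37 °C. MBC is the lowest concentration giving no colonies. At least triplicate.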
# Staphylococcus aureus [7] = assay: Synergistic antibacterial activity against hospital-associated methicillin-resistant Staphylococcus aureus COL in presence of sulfamethoxazole after 20 hrs by broth microdilution-based checkerboard titration assay; format: functional
# Staphylococcus aureus [8] = assay: Antibacterial activity against methicillin-susceptible Staphylococcus aureus ATCC 25923 at 5 ug after 18 to 20 hrs by CLSI disk diffusion assay; format: functional; settings: read-out: DIZ
# How it was run: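 Mueller-Hinton agar, 4 mm deep, swabbed with PBS-diluted overnight TSB culture (~10^8 CFU/mL). Paper disk (6 mm) loaded with compound in DMSO, incubated 37 °C in ambient air. Complete inhibition zone diameter read from plate back with callipers; 6 mm means no inhibition. At least three independent experiments, mean with standard error.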
# Staphylococcus aureus [9] = assay: Antibacterial activity against hospital-associated methicillin-resistant Staphylococcus aureus COL after 20 hrs by CLSI microdilution assay; format: functional
# Staphylococcus aureus [10] = assay: Antibacterial activity against methicillin-susceptible Staphylococcus aureus ATCC 29213 after 20 hrs by CLSI microdilution assay; format: functional; settings: ATCC 29213, 20 h
# Staphylococcus aureus [11] = assay: Synergistic antibacterial activity against methicillin-susceptible Staphylococcus aureus ATCC 29213 in presence of sulfamethoxazole after 20 hrs by broth microdilution-based checkerboard titration assay; format: functional
# Staphylococcus aureus [12] = assay: Antibacterial activity against hospital-associated methicillin-resistant Staphylococcus aureus COL at 5 ug after 18 to 20 hrs by CLSI disk diffusion assay; format: functional; settings: read-out: DIZ; how it was run: as §1
# Staphylococcus aureus [13] = assay: Potentiation of sulfamethoxazole-mediated antibacterial activity against hospital-associated methicillin-resistant Staphylococcus aureus COL assessed as sulfamethoxazole MIC after 20 hrs by CLSI microdilution assay (reference value: 200 microg/ml); format: functional
# Staphylococcus aureus [14] = assay: Synergistic antibacterial activity against hospital-associated methicillin-resistant Staphylococcus aureus COL assessed as fractional inhibitory concentration index in presence of sulfamethoxazole after 18 hrs by broth microdilution-based checkerboard titration assay; format: functional
# Staphylococcus aureus [15] = assay: Synergistic antibacterial activity against methicillin-resistant Staphylococcus aureus USA300 in presence of sulfamethoxazole after 20 hrs by broth microdilution-based checkerboard titration assay; format: functional
# Staphylococcus aureus [16] = assay: Antibacterial activity against methicillin-resistant Staphylococcus aureus USA300 after 20 hrs by CLSI microdilution assay; format: functional; settings: USA300, 20 h
# Staphylococcus aureus [17] = assay: Synergistic antibacterial activity against methicillin-susceptible Staphylococcus aureus ATCC 29213 assessed as fractional inhibitory concentration index in presence of sulfamethoxazole after 18 hrs by broth microdilution-based checkerboard titration assay; format: functional
# Staphylococcus aureus [18] = assay: Potentiation of sulfamethoxazole-mediated antibacterial activity against methicillin-resistant Staphylococcus aureus USA300 assessed as sulfamethoxazole MIC after 20 hrs by CLSI microdilution assay (reference value: 100 microg/ml); format: functional; settings: USA300, 20 h
Compound,MIC (Staphylococcus aureus [1]),zone of inhibition at 5 µg/disc (Staphylococcus aureus [2]),MBC (Staphylococcus aureus [3]),MBC (Staphylococcus aureus [4]),fractional inhibitory concentration index (FICI) (Staphylococcus aureus [5]),IC50 (A549),MBC (Staphylococcus aureus [6]),FIC (Staphylococcus aureus [7]),zone of inhibition at 5 µg/disc (Staphylococcus aureus [8]),MIC (Staphylococcus aureus [9]),MIC (Staphylococcus aureus [10]),FIC (Staphylococcus aureus [11]),zone of inhibition at 5 µg/disc (Staphylococcus aureus [12]),MIC (Staphylococcus aureus [13]),fractional inhibitory concentration index (FICI) (Staphylococcus aureus [14]),FIC (Staphylococcus aureus [15]),MIC (Staphylococcus aureus [16]),fractional inhibitory concentration index (FICI) (Staphylococcus aureus [17]),MIC (Staphylococcus aureus [18])
COc1cc(Cc2cnc(N)nc2N)cc(Cl)c1OC,6.25 µg/mL,18.1 mm,2.5 µg/mL,10 µg/mL,0.12,467 µM,1.25 µg/mL,0.06,15.1 mm,5 µg/mL,1.25 µg/mL,0.06,6 mm,12.5 µg/mL,0.12,0.06,2.5 µg/mL,0.12,6.25 µg/mL
COc1cc(Cc2cnc(N)nc2N)cc(Br)c1OC,6.25 µg/mL,20.4 mm,1.25 µg/mL,5 µg/mL,0.18,321 µM,1.25 µg/mL,0.06,17.4 mm,5 µg/mL,1.25 µg/mL,0.06,6 mm,12.5 µg/mL,0.12,0.06,1.25 µg/mL,0.12,6.25 µg/mL
COc1cc(Cc2cnc(N)nc2N)cc(I)c1OC,3.13 µg/mL,22.8 mm,1.25 µg/mL,5 µg/mL,0.12,266 µM,1.25 µg/mL,0.06,21 mm,2.5 µg/mL,1.25 µg/mL,0.03,6 mm,12.5 µg/mL,0.12,0.06,1.25 µg/mL,0.09,6.25 µg/mL
